Laboratory results: ChEMBL document CHEMBL1932920
Activity calls are given as the source filed them.

Assays:
[1] = system: Arabidopsis thaliana; assay: Binding affinity to POPL in Arabidopsis thaliana leaf extracts at 4 to 20 uM after 1 hr using SDS-PAGE followed by nanoLC-ESI-MS/MS analysis
[2] = target: T1, Probable carboxylesterase 12 (Arabidopsis thaliana) (UniProt Q9SMN0); assay: Binding affinity to CXE12 in Arabidopsis thaliana leaf extracts at 4 to 20 uM after 1 hr using SDS-PAGE followed by nanoLC-ESI-MS/MS analysis
T1 sequence (whole entry): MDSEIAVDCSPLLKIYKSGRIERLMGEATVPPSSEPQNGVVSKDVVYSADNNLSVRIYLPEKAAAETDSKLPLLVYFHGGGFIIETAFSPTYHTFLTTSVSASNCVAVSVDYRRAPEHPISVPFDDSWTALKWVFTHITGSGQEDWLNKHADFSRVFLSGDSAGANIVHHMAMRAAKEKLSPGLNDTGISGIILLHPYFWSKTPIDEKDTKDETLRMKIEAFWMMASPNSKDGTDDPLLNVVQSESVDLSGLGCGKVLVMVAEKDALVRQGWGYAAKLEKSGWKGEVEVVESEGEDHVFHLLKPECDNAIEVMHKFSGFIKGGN

[3] = target: T2, Serine carboxypeptidase-like 48 (Arabidopsis thaliana) (UniProt Q56WF8); assay: Binding affinity to SCPL48 in Arabidopsis thaliana leaf extracts at 4 to 20 uM after 1 hr using SDS-PAGE followed by nanoLC-ESI-MS/MS analysis
T2 sequence (whole entry): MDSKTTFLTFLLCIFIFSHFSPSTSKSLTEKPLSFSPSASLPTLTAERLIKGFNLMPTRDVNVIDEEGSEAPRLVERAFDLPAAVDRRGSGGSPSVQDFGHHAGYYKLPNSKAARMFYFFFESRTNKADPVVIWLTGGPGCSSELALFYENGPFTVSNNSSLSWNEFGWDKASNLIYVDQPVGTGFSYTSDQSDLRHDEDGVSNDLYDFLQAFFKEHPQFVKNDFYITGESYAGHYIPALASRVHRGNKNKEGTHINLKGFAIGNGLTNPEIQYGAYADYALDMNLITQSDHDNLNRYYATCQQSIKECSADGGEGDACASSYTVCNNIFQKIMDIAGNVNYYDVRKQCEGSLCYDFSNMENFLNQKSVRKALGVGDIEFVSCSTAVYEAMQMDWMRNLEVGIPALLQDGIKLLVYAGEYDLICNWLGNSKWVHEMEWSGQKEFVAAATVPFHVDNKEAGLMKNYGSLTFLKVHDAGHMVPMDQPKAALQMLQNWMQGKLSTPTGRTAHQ

[4] = target: T3, Probable carboxylesterase 7 (Arabidopsis thaliana) (UniProt Q9ZQ91); assay: Binding affinity to CXE7 in Arabidopsis thaliana leaf extracts at 4 to 20 uM after 1 hr using SDS-PAGE followed by nanoLC-ESI-MS/MS analysis
T3 sequence (whole entry): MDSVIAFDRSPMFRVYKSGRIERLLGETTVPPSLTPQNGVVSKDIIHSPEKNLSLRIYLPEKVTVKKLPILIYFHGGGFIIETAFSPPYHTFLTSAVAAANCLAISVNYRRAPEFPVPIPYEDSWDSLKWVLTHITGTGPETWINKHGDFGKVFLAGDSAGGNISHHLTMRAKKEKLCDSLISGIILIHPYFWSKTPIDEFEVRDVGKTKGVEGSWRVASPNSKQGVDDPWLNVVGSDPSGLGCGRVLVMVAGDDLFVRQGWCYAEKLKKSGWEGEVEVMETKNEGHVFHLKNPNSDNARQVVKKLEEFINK

[5] = target: T3, Probable carboxylesterase 7 (Arabidopsis thaliana); assay: Binding affinity to CXE7 in Arabidopsis thaliana leaf extracts pre-incubated with 100 uM paraoxon for 30 mins at 5 uM after 1 hr using SDS-PAGE followed by nanoLC-ESI-MS/MS analysis
Outline: (§1)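 Extract from 2 g frozen leaves of 4-week-old A. thaliana Col-0, ground, taken up in water, cleared 5 min at 16,000×g. Labeled with 5 µM probe, biotinylated targets pulled down on avidin beads, run on 1D SDS–PAGE and fluorescence-scanned. Bands excised, digested in-gel, and analysed by nanoLC-ESI-MS/MS on LTQ Velos (C18, 5–40% acetonitrile over 90 min, 300 nL/min, positive mode, m/z 400–1600).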

[6] = target: T2, Serine carboxypeptidase-like 48 (Arabidopsis thaliana); assay: Binding affinity to SCPL48 in Arabidopsis thaliana leaf extracts pre-incubated with 100 uM paraoxon for 30 mins at 5 uM after 1 hr using SDS-PAGE followed by nanoLC-ESI-MS/MS analysis; outline: as §1
[7] = system: Arabidopsis thaliana; assay: Binding affinity to POPL in Arabidopsis thaliana leaf extracts pre-incubated with 100 uM paraoxon for 30 mins at 5 uM after 1 hr using SDS-PAGE followed by nanoLC-ESI-MS/MS analysis; outline: as §1
[8] = target: T1, Probable carboxylesterase 12 (Arabidopsis thaliana); assay: Binding affinity to Arabidopsis thaliana CXE12 overexpressed in agroin filtreated Nicotiana benthamiana leaf extracts pre-incubated with 100 uM paraoxon for 30 mins at 2 uM after 1 hr using SDS-PAGE followed by nanoLC-ESI-MS/MS analysis
Outline: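 CXE12 cDNA in binary vector, Agrobacterium GV3101 pMP90, co-infiltrated with p19 silencing-suppressor strain into 4-week-old N. benthamiana leaves (p19 alone as control). Leaf extracts preincubated 30 min with 100 µM paraoxon or DMSO, then labeled 1 h with 2 µM probe. Reactions stopped in gel loading buffer, proteins resolved on gels, fluorescence scanning.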

[9] = target: T1, Probable carboxylesterase 12 (Arabidopsis thaliana); assay: Binding affinity to CXE12 in Arabidopsis thaliana leaf extracts pre-incubated with 100 uM paraoxon for 30 mins at 5 uM after 1 hr using SDS-PAGE followed by nanoLC-ESI-MS/MS analysis; outline: as §1

Measured: Activity

C#CCNC(=O)OCCOCCOCCOCCP(=O)(OCC)Oc1ccc([N+](=O)[O-])cc1 (centres undefined)
active: [1] | [2] | [3] | [4]

CCOP(=O)(CCOCCOCCOCCOC(=O)NCc1cn(CCCCCNC(=O)CCC(=O)N[C@@H](CCCCNC(=O)CCCCC[C@@H]2SC[C@@H]3NC(=O)N[C@@H]32)C(=O)NCCCCCNC(=O)c2ccc(-c3c4ccc(=[N+](C)C)cc-4oc4cc(N(C)C)ccc34)c(C(=O)[O-])c2)nn1)Oc1ccc([N+](=O)[O-])cc1 (some centres undefined)
active: [5] | [6] | [7] | [8] | [9]
